Experimental data reported in ChEMBL document CHEMBL2203171, “The use of small molecule probes to study spatially separated stimulus-induced signaling pathways” (Bioorg Med Chem Lett, 2012).
Activity calls are given as the source filed them. No cut-off for these calls is given here.

Columns and labels:
Assay type in all cases: cell-based
[1] = biological target: Toll-like receptor 2 (Mus musculus) (UniProt Q9QUN7); assay: Inhibition of MyD88 recruitment to TLR2 in C57BL/6 mouse BMDM cells assessed as inhibition of HKSA-induced IkappaBalpha phosphorylation up to 90 mins by Western blot analysis
Chain of Toll-like receptor 2 (Mus musculus) (Q9QUN7 whole entry): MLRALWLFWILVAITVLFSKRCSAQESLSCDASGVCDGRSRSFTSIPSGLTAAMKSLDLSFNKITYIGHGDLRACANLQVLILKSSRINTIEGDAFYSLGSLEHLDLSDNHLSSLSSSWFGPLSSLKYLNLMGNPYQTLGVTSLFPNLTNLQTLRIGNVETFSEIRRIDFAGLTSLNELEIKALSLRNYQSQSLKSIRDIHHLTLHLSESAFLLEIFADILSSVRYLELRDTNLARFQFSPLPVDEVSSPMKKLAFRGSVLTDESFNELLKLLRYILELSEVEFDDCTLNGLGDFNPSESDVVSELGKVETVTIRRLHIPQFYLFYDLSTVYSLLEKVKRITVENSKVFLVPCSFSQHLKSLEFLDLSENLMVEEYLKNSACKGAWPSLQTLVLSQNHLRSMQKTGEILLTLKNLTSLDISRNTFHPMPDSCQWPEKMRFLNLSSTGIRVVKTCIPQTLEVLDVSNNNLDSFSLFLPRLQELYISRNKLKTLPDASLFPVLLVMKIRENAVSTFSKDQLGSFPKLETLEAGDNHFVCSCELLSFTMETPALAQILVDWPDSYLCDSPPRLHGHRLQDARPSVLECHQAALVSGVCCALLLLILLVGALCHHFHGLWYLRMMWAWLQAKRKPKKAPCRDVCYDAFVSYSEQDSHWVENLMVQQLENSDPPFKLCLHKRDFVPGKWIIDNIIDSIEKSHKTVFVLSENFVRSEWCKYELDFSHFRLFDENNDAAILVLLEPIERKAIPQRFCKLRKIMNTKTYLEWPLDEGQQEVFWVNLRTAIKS
Outline: (§1)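 Bone marrow macrophages from C57BL/6 mice, grown in 70% growth medium (DMEM, 10% FBS) plus 30% L929-conditioned medium and given fresh medium 12-14 h before stimulation. Stimuli: IL-1 40 ng/ml, HKSA ~10^8 cfu/ml, pI:pC 50 μg/ml or CpG 10 μg/ml, ± compound at 10 μM (final) added from a 200x DMSO stock. IκBα and p38 profiled by immunoblot. Three independent experiments, quantitated and normalized.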

[2] = biological target: T1, Toll-like receptor 9 (Mus musculus) (UniProt Q9EQU3); assay: Inhibition of MyD88 recruitment to TLR9 in C57BL/6 mouse BMDM cells assessed as inhibition of CpG-induced IkappaBalpha phosphorylation up to 90 mins by Western blot analysis; outline: as §1
T1 sequence (whole entry): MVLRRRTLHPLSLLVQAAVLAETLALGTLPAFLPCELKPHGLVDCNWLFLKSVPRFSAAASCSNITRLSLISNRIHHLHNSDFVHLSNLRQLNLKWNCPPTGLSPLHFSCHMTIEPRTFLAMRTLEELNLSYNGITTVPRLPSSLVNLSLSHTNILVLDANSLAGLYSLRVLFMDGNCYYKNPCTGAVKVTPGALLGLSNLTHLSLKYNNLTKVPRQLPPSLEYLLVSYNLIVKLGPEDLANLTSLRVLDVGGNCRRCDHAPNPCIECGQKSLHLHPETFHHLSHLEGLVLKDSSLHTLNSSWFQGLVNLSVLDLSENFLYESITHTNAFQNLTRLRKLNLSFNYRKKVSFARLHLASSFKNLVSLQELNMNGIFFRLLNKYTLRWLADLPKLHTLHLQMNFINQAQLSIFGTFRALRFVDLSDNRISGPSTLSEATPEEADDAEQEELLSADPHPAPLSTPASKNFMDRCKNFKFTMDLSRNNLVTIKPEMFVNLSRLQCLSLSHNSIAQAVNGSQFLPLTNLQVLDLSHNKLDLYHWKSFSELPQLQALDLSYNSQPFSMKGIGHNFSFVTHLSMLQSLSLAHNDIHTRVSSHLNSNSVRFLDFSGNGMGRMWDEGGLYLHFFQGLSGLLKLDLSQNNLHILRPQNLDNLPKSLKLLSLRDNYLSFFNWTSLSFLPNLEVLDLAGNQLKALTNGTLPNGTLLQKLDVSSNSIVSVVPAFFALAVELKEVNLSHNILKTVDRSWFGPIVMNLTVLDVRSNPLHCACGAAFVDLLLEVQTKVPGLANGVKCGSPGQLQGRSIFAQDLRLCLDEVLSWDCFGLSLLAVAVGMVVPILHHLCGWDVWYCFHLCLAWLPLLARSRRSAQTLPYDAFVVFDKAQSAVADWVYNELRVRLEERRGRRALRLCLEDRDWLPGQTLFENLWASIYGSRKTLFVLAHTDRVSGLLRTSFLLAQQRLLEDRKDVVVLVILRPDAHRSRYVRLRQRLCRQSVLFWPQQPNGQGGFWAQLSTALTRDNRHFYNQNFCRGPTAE

[3] = biological target: T2, Toll-like receptor 3 (Mus musculus) (UniProt Q99MB1); assay: Inhibition of TRIF recruitment to TLR3 in C57BL/6 mouse BMDM cells assessed as inhibition of pI:pC-induced IkappaBalpha phosphorylation up to 90 mins by Western blot analysis; outline: as §1
T2 sequence (whole entry): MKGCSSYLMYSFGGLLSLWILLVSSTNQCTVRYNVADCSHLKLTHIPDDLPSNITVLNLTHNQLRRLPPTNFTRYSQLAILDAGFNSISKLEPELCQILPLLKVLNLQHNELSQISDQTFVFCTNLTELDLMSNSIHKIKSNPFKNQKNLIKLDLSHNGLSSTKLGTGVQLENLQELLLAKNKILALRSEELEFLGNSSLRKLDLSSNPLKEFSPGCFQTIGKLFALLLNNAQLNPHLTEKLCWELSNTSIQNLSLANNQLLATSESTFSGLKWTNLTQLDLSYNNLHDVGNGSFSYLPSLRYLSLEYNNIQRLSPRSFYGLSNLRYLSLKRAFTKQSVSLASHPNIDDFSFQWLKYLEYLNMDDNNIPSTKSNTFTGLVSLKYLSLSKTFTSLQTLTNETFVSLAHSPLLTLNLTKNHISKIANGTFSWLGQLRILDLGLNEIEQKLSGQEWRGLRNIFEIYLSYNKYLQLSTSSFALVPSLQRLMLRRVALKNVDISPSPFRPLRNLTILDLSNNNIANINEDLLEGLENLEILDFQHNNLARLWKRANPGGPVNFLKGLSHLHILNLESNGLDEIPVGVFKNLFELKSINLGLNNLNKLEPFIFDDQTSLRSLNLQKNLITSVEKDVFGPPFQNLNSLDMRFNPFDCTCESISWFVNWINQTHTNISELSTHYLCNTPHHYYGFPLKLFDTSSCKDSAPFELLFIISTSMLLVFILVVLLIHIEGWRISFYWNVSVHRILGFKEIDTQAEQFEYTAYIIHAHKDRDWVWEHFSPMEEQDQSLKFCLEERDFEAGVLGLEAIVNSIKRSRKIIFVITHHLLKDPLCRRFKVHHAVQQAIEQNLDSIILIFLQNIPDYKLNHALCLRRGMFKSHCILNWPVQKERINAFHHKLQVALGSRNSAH

inhibition [1]	inhibition [2]	inhibition [3]	SMILES
Active	Active	Active	O=C(CCCCCN1C(=O)CCC1=O)Oc1ccc2cc(C(C(=O)NCc3ccccc3)N(C(=O)Cc3ccc4c(c3)OCO4)C3CC3)ccc2c1 (centres undefined)
Active	Active	Active	O=C(CCCCCN1C(=O)C=CC1=O)Oc1ccc2cc(C(C(=O)NCc3ccccc3)N(C(=O)Cc3ccc4c(c3)OCO4)C3CC3)ccc2c1 (centres undefined)
Active	Active	Active	O=C(CCCCCCCC(=O)ON1C(=O)CCC1=O)Oc1ccc2cc(C(C(=O)NCc3ccccc3)N(C(=O)Cc3ccc4c(c3)OCO4)C3CC3)ccc2c1 (centres undefined)
